These entries were drawn from the full list.
PGC1a acetyl up = compounds raising PGC1a acetylation signal, primary screen, PGC1a modulator project, cell-based, U2OS, AlphaScreen, signal-increasing mode. overnight. activation, % at 15.6 µM. actives 0.21% (n = 350,000). AID 651723, 2012;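 active means every replicate reaching activation of at least 50%, whatever the mean replicate activation; inconclusive means replicates that disagree or another doubt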;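 further: hits raise the AlphaScreen acetylation signal above neutral controls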
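Test system: U2OS cells expressing flag-PGC1a plus GCN5; Amount: 7000 U2OS cells per well; Compound: single test concentration per compound; Incubation: compound overnight at 37 °C, each detection step 1 h RT; Signal: AlphaScreen lysate read.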
G6PC hep suppr = suppressors of forskolin-stimulated G6PC mRNA, dose response, PGC-1a acetylation activator project, cell-based, hepatocytes, RT-qPCR, cherry-picked samples; shares compounds with PGC1a acetyl up; primary mouse hepatocytes; G6PC suppression (normalized activity, % of positive control; higher = more suppression), % at 26 µM; 240 tested, under 10 active; AID 743463, 2014;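 active means dose curves showing G6PC suppression whose half-maximal dose is at most twice the top valid dose; inconclusive means flat curves with moderate negative activity, or unreliable fits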;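 further: G6PC expression relative to GAPDH housekeeping gene as delta delta Ct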
PCK1 hep suppr = suppression of PCK1 mRNA in primary hepatocytes, dose response, PGC-1a acetylation activator project, cell-based, primary mouse hepatocytes, RT-qPCR, cherry-pick; shares compounds with PGC1a acetyl up; forskolin-stimulated; PCK1 expression decrease, unspecified at 26 µM; 230 tested, under 10 active; AID 743465, 2014;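 active means compounds lowering PCK1 expression whose fitted half-maximal concentration is at most twice the top tested dose; inconclusive means flat fit with moderate opposite-direction effect, or poor fit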;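 further: higher delta delta Ct means lower PCK1 expression so positive values indicate hits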
PGC1a hep suppr = suppression of PGC-1a mRNA in primary hepatocytes, dose response, PGC-1a acetylation activator project, cell-based, primary mouse hepatocytes, RT-qPCR, cherry-pick | AID 743467, 2014 | 240 tested, under 10 active | max activity (PGC-1a expression decrease), % | shares compounds with PGC1a acetyl up | PGC-1a mRNA qPCR, forskolin; top dose 26 µM;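 active means compound lowering PGC-1a expression with fitted half-maximal concentration at most twice its top tested dose; inconclusive means flat curve with moderate opposite-direction effect, or poor fit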
A number is an active result; . = inactive; ? = inconclusive; / = not tested or not shown.

SMILES | PGC1a acetyl up | G6PC hep suppr | PCK1 hep suppr | PGC1a hep suppr
COc1ccc2nc3cc(Cl)ccc3c(Nc3cc(CN4CCCC4)c(O)c(CN4CCCC4)c3)c2n1 | . | / | / | /
COc1ccc(-c2c(-c3cc(OC)cc(OC)c3)n(C)c3ccc(-c4cnc(N)nc4)cc23)cc1 | ? | . | . | .
C[C@H]1CN([C@@H](C)CO)S(=O)(=O)c2ccc(C3=CCCC3)cc2O[C@@H]1CN(C)C | . | / | / | /
COc1ccc(CN(C)C[C@H]2Oc3ccc(NC(=O)Cc4cn(C)c5ccccc45)cc3CC(=O)N([C@@H](C)CO)C[C@@H]2C)cc1 | . | / | / | /
O=S(=O)(c1ccc(Cl)cc1)c1snnc1-c1ccccc1 | . | / | / | /
CCCCN(CC)CCCNC(=O)c1cc2c(=O)n(CC)c3ccccc3c2s1 | ? | . | . | .
Cn1ncc2c(O/N=C(\N)c3ccc(C(C)(C)C)cc3)ncnc21 | . | / | / | /
COC(=O)c1ccc(NC(=O)c2cccnc2)cc1 | 127 | / | . | ?
COC(=O)C[C@@H]1C[C@H]2c3cc(NC(=O)Nc4ccc(C(F)(F)F)cc4)ccc3O[C@H]2[C@H](CO)O1 | ? | . | . | .
CCOc1ccc(OCc2ccc(C(=O)NN=Cc3ccc[nH]3)cc2)cc1 | . | / | / | /
O=C(Cc1cccc(NC(=O)C2CCCN(C(=O)c3ccccc3)C2)c1)Nc1cccc(C(=O)N2CCOCC2)c1 (stereo not drawn) | . | / | / | /
NC(=O)NC(=O)Nc1ccccc1Cl | . | / | / | /
CCCNC(=O)c1ccc(COc2ccc(Cl)cc2)o1 | . | / | / | /
Cc1ccc(NC(=S)NNC(=O)c2nn(C)c(C)c2Cl)cc1 | . | / | / | /
O=C(N/N=C/c1ccc(O)c2ncccc12)c1cccc(Br)c1 | . | / | / | /
Cc1c(OCc2ccc(C(=O)O)cc2)ccc2c(-c3ccccc3)cc(=O)oc12 | . | . | . | .
COc1ccc(/C=N/NC(=O)c2ccc(NC(=O)c3cccc([N+](=O)[O-])c3)cc2)c(OC)c1 | . | / | / | /
O=S(=O)(NC12CC3CC(CC(C3)C1)C2)c1ccc(F)cc1 | 60 | . | . | .
Cc1ccc2oc(-c3ccc(NC(=O)c4cccnc4)cc3)nc2c1 | 73 | . | . | .
CC1=C(C(=O)OC(C)(C)C)C(c2ccc3ccccc3c2)NC(=O)N1C (stereo not drawn) | . | / | / | /
CCOc1ccc(N2CC(C(=O)Nc3ccc(S(=O)(=O)NCC4CCCO4)cc3)CC2=O)cc1 (stereo not drawn) | . | / | / | /
C=CCNC(=S)N1CCN(CCN=CC2=C(O)CC(c3ccco3)CC2=O)CC1 (stereo not drawn) | . | / | / | /
CCOc1ccc(N(C)S(=O)(=O)c2cc(-c3cc(C)no3)ccc2OC)cc1 | 54 | . | . | .
O=C(CC1CC1)N[C@@H]1CC[C@@H](CCNS(=O)(=O)c2ccc(Cl)cc2)O[C@@H]1CO | . | / | / | /
COc1ccc(S(=O)(=O)Nc2ccc3c(c2)C(=O)N([C@@H](C)CO)C[C@@H](C)[C@H](CN(C)S(=O)(=O)c2ccc(Cl)cc2)OCCCC[C@H](C)O3)cc1 | . | . | . | .
SMILES | PGC1a acetyl up | G6PC hep suppr | PCK1 hep suppr | PGC1a hep suppr
CC(=O)N(C)C[C@H]1Oc2cc(-c3ccc(C#N)cc3)ccc2S(=O)(=O)N([C@@H](C)CO)C[C@@H]1C | . | / | / | /
CCOC(=O)c1oc2ccc(S(=O)(=O)N3CCC(C)CC3)cc2c1C | . | / | / | /
COc1ccc(-c2cc(C(=O)O)[nH]n2)cc1OC | . | / | / | /
CC(=O)c1ccc(OCC(=O)OCC(=O)Nc2sccc2C(N)=O)cc1 | 56 | . | . | .
C#CC(=O)N(c1ccc(OC)c(OC)c1)C(C(=O)NC1CCCC1)c1cccs1 (stereo not drawn) | . | / | / | /
Cc1ccc(S(=O)(=O)NC(CC(C)C)C(=O)N2CCCCCCC2)cc1 (stereo not drawn) | 64 | . | . | .
COc1cc(CN2CCC(C(=O)NCCC(C)C)CC2)ccc1OCc1ccccc1 | ? | . | . | .
CC1=C(C(N)=O)C(c2cccnc2)n2nc(-c3cccc(Cl)c3)nc2N1 (stereo not drawn) | 93 | . | . | .
CCOC(=O)C1CCCN(S(=O)(=O)c2ccc3c(c2)NC(=O)CO3)C1 (stereo not drawn) | 92 | . | / | ?
CCOC(=O)CS(=O)(=O)c1nc(-c2ccccc2)cc(C(F)(F)F)n1 | . | / | / | /
O=C(Nc1ccc(F)cc1)N1CCN(c2nc3ccccc3s2)CC1 | ? | . | ? | .
CC(NCc1cccs1)C(=O)NC1CCCCC1 (stereo not drawn) | . | / | / | /
CCOc1ccc(Nc2ncnc3ccc([N+](=O)[O-])cc23)cc1 | . | / | / | /
O=C(C[C@@H]1C[C@@H]2c3cc(NC(=O)C4CCC4)ccc3O[C@@H]2[C@@H](CO)O1)NCc1ccc(-c2ccccc2)cc1 | . | / | / | /
CC1OC2CC(=O)OC2C2=C1C(=O)c1c(O)cccc1C2=O (stereo not drawn) | . | / | / | /
CCOc1ccc(Nc2oc(-c3ccc(Cl)cc3)nc2C#N)cc1 | 62 | . | . | .
C[C@@H]1CN([C@H](C)CO)C(=O)c2c(c3ccccc3n2C)-c2ccccc2CO[C@@H]1CN(C)C(=O)[C@H](C)c1ccccc1 | 133 | . | . | .
Cc1ccc(NC(=O)c2c(C)nn(-c3ccccc3)c2Cl)c(C)c1 | . | / | / | /
COc1ccc(CCN2C(=O)CC(C(C)c3ccccc3)C2=O)cc1OC (stereo not drawn) | . | / | / | /
O=C(Nc1ccc(-c2noc(CCc3ccccc3)n2)cc1)c1cccnc1 | 131 | . | . | .
Cc1ccc(-c2nnc(Nc3ccc4c(c3)OCO4)c3ccccc23)cc1S(=O)(=O)NCCO | 94 | . | . | .
O=C(Cc1ccccc1)Nc1ccc(NC(=O)c2cccs2)cc1 | 312 | . | . | .
Cc1ccc(Cl)cc1NC(=O)Cn1nc(-c2cccs2)ccc1=O | . | . | . | .
CN(CCc1ccccc1)C(=O)c1ccc(NC(=O)Cc2ccc(NC(=O)C3CCN(C(=O)C4CCCCC4)CC3)cc2)cc1 | . | / | / | /
CCC(C)(CC(=O)O)CC(=O)Nc1cc(C(F)(F)F)cc(C(F)(F)F)c1 (stereo not drawn) | . | / | / | /
SMILES | PGC1a acetyl up | G6PC hep suppr | PCK1 hep suppr | PGC1a hep suppr
COc1cc(CN2C[C@@H]3N[C@H](C2)C3c2ccc(-c3ccccc3C)cc2)cc(OC)c1 (stereo partly drawn) | . | / | / | /
O=C(c1ccccc1Cl)N1CCNCC1 | . | / | / | /
CC(Oc1ccc2c3c(c(=O)oc2c1)CCC3)C(=O)N[C@@H](Cc1ccccc1)C(=O)O (stereo partly drawn) | . | / | / | /
COc1ccc2c3c(n(C)c2c1)[C@H](CO)NCC31CCN(Cc2cc(-c3ccccc3)on2)CC1 | . | / | / | /
O=C(CSc1nnc(-c2ccccc2)n1-c1ccc(Cl)cc1)N/N=C/c1ccccc1C(=O)O | . | / | / | /
COc1ccc(OC)c(CNS(=O)(=O)c2cc(-c3cc(C)no3)ccc2OC)c1 | . | / | / | /
O=C1C2C3C=CC(C4CC34)C2C(=O)N1/N=C/c1c[nH]c2ccccc12 (stereo not drawn) | . | / | / | /
COCCCNC1CS(=O)(=O)CC1O (stereo not drawn) | . | / | / | /
Cc1cccc(S(=O)(=O)N(C)C[C@@H]2OCc3cn(nn3)CCCC(=O)N([C@H](C)CO)C[C@H]2C)c1 | . | / | / | /

Assay outcomes deposited in PubChem BioAssay by Broad Institute.
